Assay results taken from ChEMBL document CHEMBL3596197, “Synthesis, topoisomerase I and II inhibitory activity, cytotoxicity, and structure-activity relationship study of 2-phenyl- or hydroxylated 2-phenyl-4-aryl-5H-indeno[1,2-b]pyridines” (Bioorg Med Chem, 2015).
Structures can show the parent of a compound that is named as a salt.

Assays:
[1] = biological target: DNA topoisomerase 2-alpha (Homo sapiens) (UniProt P11388); test: Inhibition of human recombinant DNA topoisomerse 2 alpha using pBR322 as substrate assessed as inhibition of conversion of supercoiled pBR322 to relaxed form at 100 uM after 30 mins by ethidium bromide staining-based electrophoresis analysis
DNA topoisomerase 2-alpha (Homo sapiens), sequence (P11388 whole entry): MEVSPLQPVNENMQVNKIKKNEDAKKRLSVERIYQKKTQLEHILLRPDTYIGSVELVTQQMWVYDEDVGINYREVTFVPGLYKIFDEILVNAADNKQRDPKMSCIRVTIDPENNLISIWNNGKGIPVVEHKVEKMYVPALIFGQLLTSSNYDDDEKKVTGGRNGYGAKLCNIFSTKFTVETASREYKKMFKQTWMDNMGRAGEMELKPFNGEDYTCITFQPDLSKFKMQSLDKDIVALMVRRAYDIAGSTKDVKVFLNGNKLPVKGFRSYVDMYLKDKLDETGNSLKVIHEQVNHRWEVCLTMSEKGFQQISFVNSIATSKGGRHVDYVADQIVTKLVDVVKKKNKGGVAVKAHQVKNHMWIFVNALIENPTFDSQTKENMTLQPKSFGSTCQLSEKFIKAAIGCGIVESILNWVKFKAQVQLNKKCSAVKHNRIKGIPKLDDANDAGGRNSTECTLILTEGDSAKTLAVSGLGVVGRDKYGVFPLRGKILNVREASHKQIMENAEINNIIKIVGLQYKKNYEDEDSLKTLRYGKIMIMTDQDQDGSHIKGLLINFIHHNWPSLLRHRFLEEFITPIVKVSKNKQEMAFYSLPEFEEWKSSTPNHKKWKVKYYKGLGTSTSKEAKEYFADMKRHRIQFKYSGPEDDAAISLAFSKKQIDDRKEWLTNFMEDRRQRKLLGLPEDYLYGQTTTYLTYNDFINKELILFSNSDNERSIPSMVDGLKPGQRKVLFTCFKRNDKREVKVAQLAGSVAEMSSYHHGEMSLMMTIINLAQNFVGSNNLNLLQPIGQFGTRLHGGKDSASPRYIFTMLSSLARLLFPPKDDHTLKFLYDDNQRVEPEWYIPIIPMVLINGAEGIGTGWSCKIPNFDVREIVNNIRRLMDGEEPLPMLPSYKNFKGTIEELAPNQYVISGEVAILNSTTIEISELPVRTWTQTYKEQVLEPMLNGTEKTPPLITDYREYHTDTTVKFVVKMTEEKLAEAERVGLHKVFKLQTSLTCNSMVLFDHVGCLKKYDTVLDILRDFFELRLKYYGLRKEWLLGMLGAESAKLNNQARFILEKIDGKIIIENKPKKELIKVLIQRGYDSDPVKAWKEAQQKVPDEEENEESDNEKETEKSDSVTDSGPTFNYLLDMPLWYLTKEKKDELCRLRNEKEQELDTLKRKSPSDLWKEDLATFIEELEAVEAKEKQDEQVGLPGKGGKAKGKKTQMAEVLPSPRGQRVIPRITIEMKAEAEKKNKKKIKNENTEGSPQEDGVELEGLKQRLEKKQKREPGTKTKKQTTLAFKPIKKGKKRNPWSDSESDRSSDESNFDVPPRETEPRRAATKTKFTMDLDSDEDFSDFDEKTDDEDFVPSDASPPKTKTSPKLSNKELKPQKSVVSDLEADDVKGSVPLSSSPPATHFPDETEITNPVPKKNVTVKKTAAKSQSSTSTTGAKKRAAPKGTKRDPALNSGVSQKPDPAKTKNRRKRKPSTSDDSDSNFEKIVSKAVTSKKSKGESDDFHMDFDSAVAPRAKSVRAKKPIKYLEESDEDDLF
Procedure, shortened: (§1)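 Supercoiled pBR322 (200 ng) with 1 unit human topo IIα, 30 min at 30 °C. Buffer: 10 mM Tris-HCl pH 7.9, 50 mM NaCl, 5 mM MgCl2, 1 mM EDTA, 1 mM ATP, 15 μg/mL BSA. Stopped with EDTA. 1% agarose gel at 25 V for 4 h in TAE, ethidium bromide stain, supercoiled DNA quantitated under UV.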

[2] = biological target: T1, DNA topoisomerase 1 (Homo sapiens) (UniProt P11387); test: Inhibition of human recombinant DNA topoisomerse 1 using pBR322 as substrate assessed as inhibition of conversion of supercoiled pBR322 to relaxed form at 100 uM after 30 mins by ethidium bromide staining-based electrophoresis analysis
T1 sequence (whole entry): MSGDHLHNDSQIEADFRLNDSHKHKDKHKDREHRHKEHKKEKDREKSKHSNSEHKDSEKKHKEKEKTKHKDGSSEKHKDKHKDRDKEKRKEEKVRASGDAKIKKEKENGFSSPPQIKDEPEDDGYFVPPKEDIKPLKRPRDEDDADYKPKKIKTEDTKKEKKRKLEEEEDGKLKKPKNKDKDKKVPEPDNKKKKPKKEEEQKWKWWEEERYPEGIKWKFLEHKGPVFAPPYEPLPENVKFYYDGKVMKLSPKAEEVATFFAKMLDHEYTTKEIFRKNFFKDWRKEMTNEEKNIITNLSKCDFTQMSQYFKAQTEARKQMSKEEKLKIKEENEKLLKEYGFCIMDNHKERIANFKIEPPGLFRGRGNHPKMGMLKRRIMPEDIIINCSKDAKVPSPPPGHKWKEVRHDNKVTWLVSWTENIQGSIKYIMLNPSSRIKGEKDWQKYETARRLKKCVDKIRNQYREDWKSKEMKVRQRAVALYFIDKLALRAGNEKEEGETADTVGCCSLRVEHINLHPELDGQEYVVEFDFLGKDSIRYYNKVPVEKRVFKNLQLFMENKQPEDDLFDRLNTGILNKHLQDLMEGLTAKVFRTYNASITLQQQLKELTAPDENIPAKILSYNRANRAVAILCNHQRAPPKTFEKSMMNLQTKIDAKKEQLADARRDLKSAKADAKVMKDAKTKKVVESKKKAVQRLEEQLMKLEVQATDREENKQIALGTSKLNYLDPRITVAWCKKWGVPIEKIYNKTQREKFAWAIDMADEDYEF
Procedure, shortened: (§2)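 Relaxation of supercoiled pBR322 (100 ng) by 1 unit recombinant human topo I. Run at 37 °C for 30 min in 10 mM Tris-HCl pH 7.9, 150 mM NaCl, 0.1% BSA, 1 mM spermidine, 5% glycerol. Compounds from 20 mM DMSO stocks. Stopped with sarcosyl, then 1% agarose gel at 15 V for 7 h in TAE. Ethidium bromide stain, UV imaging, bands quantitated.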

[3] = biological target: T1, DNA topoisomerase 1 (Homo sapiens); test: Inhibition of human recombinant DNA topoisomerse 1 using pBR322 as substrate assessed as inhibition of conversion of supercoiled pBR322 to relaxed form at 20 uM after 30 mins by ethidium bromide staining-based electrophoresis analysis; procedure, shortened: as §2
HCT-15 = test: Cytotoxicity against human HCT15 cells incubated from day 2 to day 4 by CCK8 assay; type: functional, cell-based
Procedure, shortened: (§3)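 Cells seeded at 2~4 × 10^4 per well and grown overnight in medium with 10% FBS at 37 °C, 5% CO2. Day 2: FBS starvation 4 h, then medium with graded compound concentrations. Day 4: CCK-8 added for 4 h more, absorbance read at 450 nm. IC50 from four-parameter logistic fit. Mean ± S.D. of three experiments run in triplicate.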

T47D = test: Cytotoxicity against human T47D cells incubated from day 2 to day 4 by CCK8 assay; type: functional, cell-based; procedure, shortened: as §3
[4] = biological target: DNA topoisomerase 2-alpha (Homo sapiens) (UniProt P11388); test: Inhibition of human recombinant DNA topoisomerse 2 alpha using pBR322 as substrate assessed as inhibition of conversion of supercoiled pBR322 to relaxed form at 20 uM after 30 mins by ethidium bromide staining-based electrophoresis analysis; procedure, shortened: as §1
DU-145 = test: Cytotoxicity against human DU145 cells incubated from day 2 to day 4 by CCK8 assay; type: functional, cell-based; procedure, shortened: as §3
HeLa = test: Cytotoxicity against human HeLa cells incubated from day 2 to day 4 by CCK8 assay; type: functional, cell-based; procedure, shortened: as §3

Structure (SMILES)	inhibition [1]	inhibition [2]	inhibition [3]	IC50 (HCT-15)	IC50 (T47D)	inhibition [4]	IC50 (DU-145)	IC50 (HeLa)
Oc1ccc(-c2cc(-c3ccco3)c3c(n2)-c2ccccc2C3)cc1	59.9%	54.8%	2.7%	> 50 µM	> 50 µM	44.2%	> 50 µM	> 50 µM
COc1cccc2c1C(=O)c1c(O)c3c(c(O)c1C2=O)C[C@@](O)(C(=O)CO)C[C@@H]3O[C@H]1C[C@H](N)[C@H](O)[C@H](C)O1 [DOXORUBICIN HYDROCHLORIDE]	–	–	–	–	–	–	1.02 µM	–
Oc1ccc(-c2cc(-c3cccnc3)c3c(n2)-c2ccccc2C3)cc1	28.3%	59.7%	2.4%	> 50 µM	> 50 µM	–	> 50 µM	> 50 µM
CC[C@@]1(O)C(=O)OCc2c1cc1n(c2=O)Cc2cc3ccccc3nc2-1 [CAMPTOTHECIN]	–	–	–	0.52 µM	0.31 µM	–	–	0.41 µM
Oc1ccccc1-c1cc(-c2ccsc2)c2c(n1)-c1ccccc1C2	46.8%	87.8%	0%	> 50 µM	> 50 µM	23.2%	36.5 µM	> 50 µM
Oc1ccc(-c2cc(-c3ccncc3)c3c(n2)-c2ccccc2C3)cc1	27.1%	72.4%	0.7%	> 50 µM	> 50 µM	–	> 50 µM	> 50 µM
Oc1ccccc1-c1cc(-c2ccco2)c2c(n1)-c1ccccc1C2	11.7%	58.3%	2.4%	> 50 µM	> 50 µM	–	> 50 µM	> 50 µM
Oc1ccccc1-c1cc(-c2cccs2)c2c(n1)-c1ccccc1C2	31.5%	51.1%	0%	> 50 µM	> 50 µM	21.9%	> 50 µM	> 50 µM
Oc1cccc(-c2cc(-c3ccccn3)c3c(n2)-c2ccccc2C3)c1	48.5%	5.9%	–	> 50 µM	> 50 µM	19.7%	> 50 µM	3.09 µM
Oc1ccc(-c2cc(-c3ccoc3)c3c(n2)-c2ccccc2C3)cc1	40.4%	63.5%	0%	> 50 µM	> 50 µM	36.9%	> 50 µM	> 50 µM
Oc1ccc(-c2cc(-c3ccsc3)c3c(n2)-c2ccccc2C3)cc1	36.9%	90.1%	0%	> 50 µM	> 50 µM	0%	> 50 µM	> 50 µM
Oc1ccccc1-c1cc(-c2ccccn2)c2c(n1)-c1ccccc1C2	9.1%	52.8%	4.9%	> 50 µM	> 50 µM	–	> 50 µM	> 50 µM
Oc1cccc(-c2cc(-c3ccsc3)c3c(n2)-c2ccccc2C3)c1	77.2%	76.9%	0%	6.73 µM	0.94 µM	37%	2.3 µM	1.74 µM
Oc1ccccc1-c1cc(-c2ccoc2)c2c(n1)-c1ccccc1C2	51.7%	50.6%	0.5%	> 50 µM	> 50 µM	39.2%	> 50 µM	> 50 µM
Oc1cccc(-c2cc(-c3ccncc3)c3c(n2)-c2ccccc2C3)c1	8.4%	49.8%	1.5%	> 50 µM	> 50 µM	–	> 50 µM	> 50 µM
c1ccc(-c2cc(-c3ccoc3)c3c(n2)-c2ccccc2C3)cc1	19.6%	0%	–	1.52 µM	35.3 µM	15.1%	46.5 µM	23.8 µM
Oc1cccc(-c2cc(-c3cccs3)c3c(n2)-c2ccccc2C3)c1	72.2%	55.6%	0%	2.32 µM	4.07 µM	32%	4.38 µM	1.47 µM
c1ccc(-c2cc(-c3cccs3)c3c(n2)-c2ccccc2C3)cc1	16.8%	3.7%	–	> 50 µM	26.7 µM	–	9.34 µM	30.8 µM
Oc1ccc(-c2cc(-c3ccccn3)c3c(n2)-c2ccccc2C3)cc1	18.2%	61.2%	4.7%	> 50 µM	> 50 µM	–	> 50 µM	> 50 µM
Oc1cccc(-c2cc(-c3cccnc3)c3c(n2)-c2ccccc2C3)c1	50.6%	68.5%	1.7%	> 50 µM	> 50 µM	30.6%	> 50 µM	4.67 µM
Oc1cccc(-c2cc(-c3ccoc3)c3c(n2)-c2ccccc2C3)c1	56.2%	69.2%	0%	> 50 µM	> 50 µM	19.3%	28.9 µM	0.94 µM
Oc1cccc(-c2cc(-c3ccco3)c3c(n2)-c2ccccc2C3)c1	78.2%	59.7%	5.5%	1.59 µM	6.74 µM	44.5%	4.38 µM	3.66 µM
COc1cc([C@@H]2c3cc4c(cc3[C@@H](O[C@@H]3O[C@@H]5CO[C@@H](C)O[C@H]5[C@H](O)[C@H]3O)[C@H]3COC(=O)[C@H]23)OCO4)cc(OC)c1O [ETOPOSIDE]	–	–	–	–	0.7 µM	–	–	–
c1ccc(-c2cc(-c3ccncc3)c3c(n2)-c2ccccc2C3)cc1	–	3.3%	–	> 50 µM	> 50 µM	–	> 50 µM	> 50 µM
c1ccc(-c2cc(-c3ccco3)c3c(n2)-c2ccccc2C3)cc1	44.5%	73%	8.7%	11.2 µM	10.6 µM	25.9%	5 µM	1.42 µM
Oc1ccccc1-c1cc(-c2cccnc2)c2c(n1)-c1ccccc1C2	3.5%	70.9%	3.8%	> 50 µM	> 50 µM	–	> 50 µM	> 50 µM
c1ccc(-c2cc(-c3cccnc3)c3c(n2)-c2ccccc2C3)cc1	–	4.1%	–	> 50 µM	> 50 µM	–	> 50 µM	> 50 µM
Oc1ccccc1-c1cc(-c2ccncc2)c2c(n1)-c1ccccc1C2	5.1%	68.7%	2.3%	> 50 µM	> 50 µM	–	39.6 µM	> 50 µM
c1ccc(-c2cc(-c3ccsc3)c3c(n2)-c2ccccc2C3)cc1	16.7%	3.4%	–	31.4 µM	> 50 µM	–	1.62 µM	29.8 µM
c1ccc(-c2cc(-c3ccccn3)c3c(n2)-c2ccccc2C3)cc1	16.4%	3.6%	–	> 50 µM	44.5 µM	–	13.2 µM	18.7 µM
